Assay results taken from PubChem BioAssay.
Active and inactive are the calls of the source. Unless noted, how the calls were made is not given here.

Key:
[1] = target: Pantothenate synthetase (Mycobacterium tuberculosis (strain ATCC 25618 / H37Rv)) (UniProt P9WIL5); test: Recombinant Mtb pantothenate synthetase (PanC) inhibitors, coupled enzyme, confirmatory (AID 375); settings: coupled enzyme assay; at 10 µM, stronger effect = higher value;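 further: 0% = full reaction with vehicle and 100% = no enzyme background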
[2] = reducers of endogenous Her2 protein level, primary screen, SKBR3 breast tumor cells, AlphaScreen, ATP viability (AID 461;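 active means Her2 level under about 52% in both replicate screens, with viability over 70% of control, limit read from the data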;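 on Her2 level: lower value means less Her2 protein in the cells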;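 on viability: percent of carrier control wells set as 100% viability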); settings: 18-24 h, measured here: SKBR3 viability, ATP luminescence, at 10 µM
[3] = target: Receptor tyrosine-protein kinase erbB-2 (Homo sapiens) (UniProt P04626); test: as above; settings: 18-24 h, at 10 µM, stronger effect = lower value
[4] = SK-BR-3 cell growth inhibitors, pilot screen, 24 h, human (AID 572;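 active means viability at or below 10% of carrier control in both of two separate runs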;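 further: compound exposure lasted between 18 and 24 h rather than exactly 24 h; 100% = carrier-treated control wells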); settings: SK-BR-3 viability, CellTiter-Glo luminescence, at 10 µM, stronger effect = lower value
[5] = HUVEC growth inhibition – cell-based, human, primary screen (AID 575;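 active means viability at or below 30% in both replicate assays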;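 further: 100% = median of untreated cell wells with 0.1% DMSO on each plate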); settings: HUVEC proliferation, CellTiter-Glo luminescence, 72 h; at 10 µM; stronger effect = lower value
Summary of the method: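 Material: primary human umbilical vein endothelial cells / Schedule: 72 h exposure, 37 °C, 5% CO2, 30 min RT equilibration / Signal: ATP-based CellTiter-Glo luminescent read / Read-out basis: percent of median DMSO-control luminescence / Control set: 32 DMSO-only cell-control wells (high), 32 MePR drug-control wells (low) per plate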

[6] = growth inhibitors of H69AR lung tumor, primary screen, human, duplicate replicates (AID 580;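 active means viability at or under a set limit in both replicates, limit being median viability minus 3 SD, cut at about 48% in these data, passing the limit was not always enough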;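 further: 100% = mean luminescence of untreated wells and 0% = no signal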); settings: H69AR lung tumor cells viability, ATP luminescence, 72 h; at 10 µM; stronger effect = lower value
[7] = reversal of MRP1-mediated doxorubicin resistance, pilot screen, H69AR cells, doxorubicin co-treatment (AID 601;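 active means viability loss from added drug above about 55%, and viability with drug at most 40%, in both replicates, limit read from the data, passing the limit was not always enough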); settings: CellTiter-Glo, 72 h, at 10 µM; for differential viability (reversal): stronger effect = higher value
[8] = 384-well plate pilot, post-Golgi transport modulator project, inhibition of yeast transport mutant growth (AID 636; in the data active means inhibition above about 31%); settings: absorbance 615 nm, about 18 h, stronger effect = higher value
[9] = growth suppression of yeast trafficking mutant, preliminary HTS, modulators of trafficking downstream of Golgi apparatus project, 1536-format plate, OD 615 nm (AID 637; in the data active means inhibition above about 30%); settings: yeast transport mutant growth, absorbance 615 nm, 18 h; stronger effect = higher value
[10] = H69AR cells + 2 uM doxorubicin, measured here: viability with 2 uM doxorubicin, stronger effect = lower value
[11] = H69AR cells, compound alone cytotoxicity

Chain of Pantothenate synthetase (Mycobacterium tuberculosis (strain ATCC 25618 / H37Rv)) (P9WIL5 whole entry, looked up): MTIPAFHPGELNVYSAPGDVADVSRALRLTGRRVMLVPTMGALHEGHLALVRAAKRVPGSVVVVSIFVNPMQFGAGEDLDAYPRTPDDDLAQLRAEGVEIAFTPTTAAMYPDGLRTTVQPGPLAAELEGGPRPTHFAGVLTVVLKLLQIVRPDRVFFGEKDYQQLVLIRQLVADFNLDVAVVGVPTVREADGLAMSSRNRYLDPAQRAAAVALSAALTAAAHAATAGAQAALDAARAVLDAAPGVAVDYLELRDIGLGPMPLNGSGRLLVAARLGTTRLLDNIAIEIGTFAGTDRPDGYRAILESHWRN
Chain of Receptor tyrosine-protein kinase erbB-2 (Homo sapiens) (P04626 whole entry, looked up): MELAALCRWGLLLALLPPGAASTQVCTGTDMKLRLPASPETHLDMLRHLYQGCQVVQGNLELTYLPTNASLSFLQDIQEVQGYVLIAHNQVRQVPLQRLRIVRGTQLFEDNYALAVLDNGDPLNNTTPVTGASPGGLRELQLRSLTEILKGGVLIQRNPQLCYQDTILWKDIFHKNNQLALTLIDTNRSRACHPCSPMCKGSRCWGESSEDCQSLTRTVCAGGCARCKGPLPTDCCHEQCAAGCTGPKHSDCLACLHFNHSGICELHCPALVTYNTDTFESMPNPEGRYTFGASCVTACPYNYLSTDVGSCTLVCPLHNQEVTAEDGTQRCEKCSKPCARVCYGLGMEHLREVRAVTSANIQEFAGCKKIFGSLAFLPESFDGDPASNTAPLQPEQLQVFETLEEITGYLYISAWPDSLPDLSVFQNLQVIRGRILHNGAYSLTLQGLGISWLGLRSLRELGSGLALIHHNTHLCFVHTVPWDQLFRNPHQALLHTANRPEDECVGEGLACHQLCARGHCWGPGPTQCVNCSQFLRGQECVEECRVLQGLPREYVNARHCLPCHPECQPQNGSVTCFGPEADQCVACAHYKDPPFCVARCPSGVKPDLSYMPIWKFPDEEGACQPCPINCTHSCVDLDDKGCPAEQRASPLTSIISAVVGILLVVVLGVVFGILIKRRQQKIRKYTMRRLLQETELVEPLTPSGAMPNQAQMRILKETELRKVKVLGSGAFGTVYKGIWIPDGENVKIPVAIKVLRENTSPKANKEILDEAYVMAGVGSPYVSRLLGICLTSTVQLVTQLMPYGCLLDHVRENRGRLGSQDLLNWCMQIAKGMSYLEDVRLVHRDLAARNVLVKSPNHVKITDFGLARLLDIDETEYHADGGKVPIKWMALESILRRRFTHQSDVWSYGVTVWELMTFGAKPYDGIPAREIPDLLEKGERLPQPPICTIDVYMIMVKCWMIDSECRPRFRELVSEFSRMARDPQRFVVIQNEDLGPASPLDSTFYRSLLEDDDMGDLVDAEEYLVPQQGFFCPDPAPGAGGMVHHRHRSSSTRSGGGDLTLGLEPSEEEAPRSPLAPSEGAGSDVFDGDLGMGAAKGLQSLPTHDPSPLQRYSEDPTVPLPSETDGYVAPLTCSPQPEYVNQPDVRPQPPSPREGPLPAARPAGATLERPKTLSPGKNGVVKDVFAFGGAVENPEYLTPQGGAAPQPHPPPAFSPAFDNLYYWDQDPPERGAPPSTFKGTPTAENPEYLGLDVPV

SMILES	inhibition [1]	viability [2] [%]	Her2 level [3]	viability [4]	viability [5]	viability [6]	differential viability (reversal) ([7]; H69AR cells + 2 uM doxorubicin)	viability [7, 10] [%]	viability [7, 11] [%]	inhibition [8]	inhibition [9]
CCCCn1c(O)c(C(CC)=Nc2cccc(C(=O)O)c2)c(=O)[nH]c1=O	0% (inactive)	97.5	92% (inactive)	97.5% (inactive)	96.9% (inactive)	102% (inactive)	9.65% (inactive)	92.6	102	-2.67% (inactive)	-4.13% (inactive)
O=c1[nH]c(=O)n(CCc2ccc(F)cc2)c(O)c1C=NCCCn1ccnc1	0% (inactive)	114	84% (inactive)	114% (inactive)	99.5% (inactive)	102% (inactive)	15.3% (inactive)	86.8	102	-4.8% (inactive)	3.28% (inactive)
Cc1ccc(C)c(C2(O)CC(C)N(C)CC2C)c1 (configuration not stated)	0% (inactive)	110	103% (inactive)	110% (inactive)	94.9% (inactive)	102% (inactive)	10.4% (inactive)	91.7	102	-1.32% (inactive)	-2.7% (inactive)
COC(=O)c1c(C)n(Cc2ccc3c(c2)OCO3)c2ccc(O)cc12	6% (inactive)	116	95% (inactive)	116% (inactive)	54.5% (inactive)	105% (inactive)	5.33% (inactive)	100	105	-3.6% (inactive)	-1.94% (inactive)
CC(=NCc1ccc2c(c1)OCO2)c1c(O)n(C)c(=O)n(C)c1=O	6% (inactive)	94	90% (inactive)	94% (inactive)	92.8% (inactive)	98% (inactive)	1.15% (inactive)	96.9	98	-4.42% (inactive)	-2% (inactive)
CCOP(=S)(OCC)c1ccc(N(C)C)cc1	0% (inactive)	92.5	104% (inactive)	92.5% (inactive)	93.6% (inactive)	78.3% (inactive)	-9.22% (inactive)	87.5	78.3	4.29% (inactive)	-12.1% (inactive)
Cc1ccc(-n2c(O)c(C=NCCN3CCOCC3)c(=O)[nH]c2=O)cc1	3% (inactive)	124	96.5% (inactive)	124% (inactive)	93.4% (inactive)	102% (inactive)	8.65% (inactive)	93.5	102	-5.2% (inactive)	2.26% (inactive)
NCCc1ccc(O)cc1	0% (inactive)	112	112% (inactive)	112% (inactive)	103% (inactive)	96.2% (inactive)	4.17% (inactive)	92.1	96.2	-5% (inactive)	-21.1% (inactive)
O=C1OCCC1NC1=NCCC1 (configuration not stated)	0% (inactive)	92	91% (inactive)	92% (inactive)	111% (inactive)	100% (inactive)	13.1% (inactive)	87.1	100	-0.78% (inactive)	-5.41% (inactive)
COc1ccc(C2NCc3ccc4c(c3-n3cccc32)OCO4)cc1O (configuration not stated)	0% (inactive)	110	73% (inactive)	110% (inactive)	40.7% (inactive)	25.5% (active)	-41.5% (inactive)	67	25.5	-5.79% (inactive)	-5.56% (inactive)
COc1ccc(S(=O)(=O)NC(CC(=O)N2CCC3(CC2)OCCO3)c2ccco2)cc1 (configuration not stated)	0% (inactive)	134	106% (inactive)	134% (inactive)	101% (inactive)	93.9% (inactive)	5.91% (inactive)	88	93.9	-8.77% (inactive)	-0.48% (inactive)
Cc1ccc(C2SCC(=O)Nc3c2c(=O)[nH]n3C2CCOC(C)(C)C2)cc1 (configuration not stated)	0% (inactive)	100	92% (inactive)	100% (inactive)	90.9% (inactive)	98.2% (inactive)	11.2% (inactive)	87	98.2	-5.66% (inactive)	5.83% (inactive)
O=C1CC(c2ccccc2)CC(O)=C1C=NCCN1CCN(C(=O)Cc2ccccc2)CC1 (configuration not stated)	0% (inactive)	122	97% (inactive)	122% (inactive)	91.2% (inactive)	92.1% (inactive)	-2.69% (inactive)	94.8	92.1	-0.26% (inactive)	11.5% (inactive)
O=C(CCCOc1ccc(Cl)cc1Cl)N1CCC2(CC1)OCCO2	0% (inactive)	106	96.5% (inactive)	106% (inactive)	93.3% (inactive)	92.5% (inactive)	11.1% (inactive)	81.5	92.5	-5% (inactive)	-2% (inactive)
COc1ccc(N2CCN(CCCN)CC2)cc1	0% (inactive)	94.5	88% (inactive)	94.5% (inactive)	72.6% (inactive)	81.5% (inactive)	3.81% (inactive)	77.7	81.5	-0.91% (inactive)	-1.27% (inactive)
CCCCCCn1c(O)c(C=NC2CCN(Cc3ccccc3)CC2)c(=O)[nH]c1=O	0% (inactive)	83	67.5% (inactive)	83% (inactive)	72.3% (inactive)	74.8% (inactive)	5.99% (inactive)	68.8	74.8	-1.05% (inactive)	4.84% (inactive)
CCCCn1c(O)c(C=NC2CCCCC2N)c(=O)[nH]c1=O (configuration not stated)	0% (inactive)	128	96.5% (inactive)	128% (inactive)	92.6% (inactive)	79.3% (inactive)	4.94% (inactive)	74.4	79.3	-2.6% (inactive)	1.43% (inactive)
Cc1[nH]c2c(Cl)cccc2c1CCN	0% (inactive)	97.5	85.5% (inactive)	97.5% (inactive)	84.4% (inactive)	13.2% (active)	-69.9% (inactive)	83.1	13.2	-4.67% (inactive)	5.9% (inactive)
Cc1cc(NC(=O)COC(=O)c2c(C)nn(Cc3ccccc3)c2Cl)no1	0% (inactive)	96	102% (inactive)	96% (inactive)	79.2% (inactive)	105% (inactive)	19% (inactive)	86	105	-4.27% (inactive)	-8.03% (inactive)
CCNc1ccc(P(=S)(N(C)C)N(C)C)cc1	1% (inactive)	91	93% (inactive)	91% (inactive)	115% (inactive)	88.2% (inactive)	-16.7% (inactive)	105	88.2	-7.92% (inactive)	-4.6% (inactive)
COC(=O)CC1(Cc2ccccc2)C(=O)NC(=O)NC1=O	0% (inactive)	92.5	96.5% (inactive)	92.5% (inactive)	86.8% (inactive)	102% (inactive)	13.1% (inactive)	88.4	102	-5.07% (inactive)	-0.98% (inactive)
COc1ccc(CCNC(=O)c2c(N)n(CCN3CCOCC3)c3nc4ccccc4nc23)cc1	0% (inactive)	104	87.5% (inactive)	104% (inactive)	–	19.3% (active)	-20.5% (inactive)	39.8	19.3	3.82% (inactive)	1.82% (inactive)
O=c1[nH]c(=O)n(CCc2ccccc2)c(O)c1C=NCCN1CCNCC1	6% (inactive)	99	91.5% (inactive)	99% (inactive)	108% (inactive)	93% (inactive)	1.67% (inactive)	91.3	93	-1.58% (inactive)	5.16% (inactive)
CC(C)C(=O)N1CCN(CCN=Cc2c(O)n(C)c(=O)n(C)c2=O)CC1	3% (inactive)	100	116% (inactive)	100% (inactive)	122% (inactive)	96.5% (inactive)	-0.17% (inactive)	96.7	96.5	-5.39% (inactive)	-1.48% (inactive)
COc1ccccc1CN1CCN(C(=O)Cc2ccccc2)CC1	1% (inactive)	–	–	97% (inactive)	101% (inactive)	99.6% (inactive)	3.51% (inactive)	96.1	99.6	-4.8% (inactive)	-4.36% (inactive)
COc1ccccc1N(CC(=O)NC1CCCCC1)C(=O)c1cnn(C(C)C)c1	7% (inactive)	96.5	104% (inactive)	96.5% (inactive)	103% (inactive)	106% (inactive)	8.82% (inactive)	97.2	106	1.08% (inactive)	-5.24% (inactive)
CC1CCC(C(=O)NC(C(=O)N2CCC3(CC2)OCCO3)C(C)C)CC1 (configuration not stated)	3% (inactive)	96.5	98.5% (inactive)	96.5% (inactive)	114% (inactive)	99.5% (inactive)	8.49% (inactive)	91	99.5	-6.36% (inactive)	-5.25% (inactive)
CCCCOc1ccc(CN2CCN(CCO)CC2)cc1	0% (inactive)	74	91.5% (inactive)	74% (inactive)	94.7% (inactive)	90.1% (inactive)	12.2% (inactive)	77.9	90.1	1.17% (inactive)	-1.64% (inactive)
COc1cc(/C=N/n2cnnc2)ccc1OC(=O)N(C)C	6% (inactive)	97	96.5% (inactive)	97% (inactive)	99.5% (inactive)	102% (inactive)	9.57% (inactive)	92.7	102	-4.21% (inactive)	-2.06% (inactive)
COc1ccc(CN2CCN(c3ccccc3F)CC2)c(OC)c1	1% (inactive)	92	88% (inactive)	92% (inactive)	91.1% (inactive)	128% (inactive)	42.5% (inactive)	85.4	128	-4.46% (inactive)	-0.98% (inactive)
